The list is not random: actives were taken first. Their share in the collection is about 0.9%.
ABCB1 inh: blocks JC-1 efflux by human ABCB1 transporter; P08183; CCRF-Adr cells, flow cytometry; inhibition, % at 6.6 µM; 190,000 compounds, 0.067% hits; in the data active = inhibition above about 40%;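 also: 0% = vehicle and 100% = reference inhibitor; higher value means more JC-1 retained so stronger ABCB1 efflux block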
RGS16-Gao: modulates binding between human RGS16 and Galphao | bead-based flow cytometry RGS16-Galphao binding, fluorescence; actives lie on both sides | AID 1441 | O15492+P09471 | 220,000 compounds, 0.38% hits | binding response (% of control), % at 10 µM;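 also: Galphao activated by GDP with aluminum fluoride before binding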
Target sequence (O15492 whole entry, looked up): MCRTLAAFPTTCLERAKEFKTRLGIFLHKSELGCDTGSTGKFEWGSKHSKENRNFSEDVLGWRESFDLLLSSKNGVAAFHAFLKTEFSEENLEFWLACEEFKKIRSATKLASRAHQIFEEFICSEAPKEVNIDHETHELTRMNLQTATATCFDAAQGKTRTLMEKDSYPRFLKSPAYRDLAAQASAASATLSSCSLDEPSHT
Target sequence (P09471 whole entry, looked up): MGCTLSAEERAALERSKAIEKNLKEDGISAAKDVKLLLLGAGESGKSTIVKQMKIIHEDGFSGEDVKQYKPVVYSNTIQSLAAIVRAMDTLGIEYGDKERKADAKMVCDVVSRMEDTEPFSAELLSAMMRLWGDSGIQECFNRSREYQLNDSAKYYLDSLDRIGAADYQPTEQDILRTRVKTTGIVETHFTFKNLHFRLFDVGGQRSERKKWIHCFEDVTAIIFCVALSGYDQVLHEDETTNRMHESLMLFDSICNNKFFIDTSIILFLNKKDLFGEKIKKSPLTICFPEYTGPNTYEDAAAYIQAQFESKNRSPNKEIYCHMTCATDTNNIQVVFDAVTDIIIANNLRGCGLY
RGS8-Gao: modulates binding of RGS8 to human Galphao; P09471; multiplexed bead flow cytometry; actives lie on both sides; response (percent of control binding), % at 10 µM; 220,000 compounds, 0.34% hits; in the data active = response below about 60% or above about 140%; inactive = in between;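 also: Galphao activated as the GDP aluminium fluoride complex binding bead-coupled RGS8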
Target sequence (P09471 whole entry, looked up): as above
ABCG2 block: human ABCG2 inhibition, ABCB1 as counter-screen | Q9UNQ0 | IgMXP3 cells, JC-1 efflux, flow cytometry | inhibition, % at 6.6 µM | 190,000 compounds, 0.1% hits | AID 1325;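 active = inhibition above 80%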;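 also: 0% = DMSO and 100% = nicardipine control wells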
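Read-out basis: Efflux inhibition in percent versus controls | Test system: ABCG2 IgMXP3 and barcoded ABCB1 CCRF-Adr cell mix | Quantity: 3 million cells/mL in well | Schedule: 10 min at 25 °C | Control set: Nicardipine as high control, DMSO as low control | Reagent: JC-1 as fluorescent efflux pump substrate | Signal: Flow cytometry of retained JC-1 fluorescence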
RGS7-Gao: modulates binding of RGS7 to human Galphao. 220,000 compounds, 0.35% hits. P09471. binding response (% of control), % at 10 µM. Multiplexed bead flow cytometry; actives lie on both sides; in the data active = binding response below about 49% or above about 150%; inconclusive = no clear call, values can overlap the other calls; inactive = in between;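 also: fluorescent Galphao held in activated GDP-AlF4 state binding bead-coupled RGS7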
RGS4-Gao reg: modulates binding of RGS4 to human Galphao; P09471; Multiplexed bead flow cytometry; actives lie on both sides; binding response (% of control), % at 10 µM; 220,000 compounds, 0.33% hits; AID 1415; in the data active = binding response below about 49% or above about 150%; inactive = in between;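 also: fluorescent Galphao activated with aluminum fluoride binding bead-coupled RGS4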
RGS4-Gao HTS: regulators of human RGS4-Galphao interaction; shares compounds with RGS16-Gao; multiplexed bead flow cytometry, RGS–Galpha-o binding; RGS4–Galpha-o binding response, % at 10 µM; 1,600 compounds, 99% hits;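 also: fluorescently labeled Galpha-o bound to GDP with aluminium fluoride binding biotinylated RGS beads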
Biotin-avidin: biotin-avidin bead binding disruption counter-screen. shares compounds with RGS16-Gao. streptavidin beads, fluorescein-biotin binding, flow cytometry. inhibition, % at 10 µM. 1,700 tested, under 10 active. AID 1783;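 active = inhibition above 50%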;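 also: median green fluorescence of gated singlet beads compared with DMSO control wells; 0% = DMSO wells and 100% = complete loss of bead fluorescence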
RGS8-Gao single: RGS8-Galphao interaction regulation, single point confirmation; binding response (% of control), % at 10 µM; 1,700 compounds, 3% hits; shares compounds with RGS16-Gao; bead-based flow cytometry RGS8-Galphao binding, fluorescence; actives lie on both sides; AID 1836; in the data active = binding response below about 72% or above about 130%; inactive = in between;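 also: Galphao activated as GDP AlF4 complex before binding bead RGS8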
RGS7-Gao confirm: RGS7-Galphao interaction regulation, single point confirmation. shares compounds with RGS16-Gao. bead-based flow cytometry RGS7-Galphao binding; actives lie on both sides. response (percent of control binding), % at 10 µM. 1,700 compounds, 7.8% hits; in the data active = response below about 75% or above about 130%; inactive = in between;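 also: fluorescent Galphao activated with GDP and aluminum fluoride binding bead-coupled RGS7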
RGS16-Gao conf: confirmation of regulators of human RGS16-Galphao interaction. bead-based flow cytometry, RGS16-Galphao binding; actives lie on both sides. shares compounds with RGS16-Gao. 1,700 compounds, 4% hits. response (% of control binding), % at 10 µM; in the data active = response below about 74% or above about 130%; inactive = in between;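 also: Galphao activated as the GDP aluminium fluoride complex binding bead-coupled RGS16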
RGS4-Gao confirm: confirmation of regulators of human RGS4-Galphao interaction. shares compounds with RGS16-Gao. RGS4-Galphao binding, multiplexed bead flow cytometry; actives lie on both sides. binding response (% of control), % at 10 µM. 1,700 compounds, 4% hits; in the data active = binding response below about 74% or above about 130%; inactive = in between
RGS19-Gao single: RGS19-Galphao interaction regulation, single point confirmation. shares compounds with RGS16-Gao. bead-based flow cytometry RGS19-Galphao binding; actives lie on both sides. response (percent of control binding), % at 10 µM. 1,700 compounds, 5% hits; in the data active = response below about 50% or above about 160%; inactive = in between;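 also: 100% = no compound control and 0% = blank background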
Starred values were filed as active, the others as inactive; i = inactive; ? = inconclusive; · = no result shown; [ ] = remark or other dose. Unless noted, no rule for the calls is given here.

SMILES	ABCB1 inh	RGS16-Gao	RGS8-Gao	ABCG2 block	RGS7-Gao	RGS4-Gao reg	Biotin-avidin	RGS8-Gao single	RGS7-Gao confirm	RGS16-Gao conf	RGS4-Gao confirm	RGS19-Gao single	others
CCN1C(=O)C(CC(=O)Nc2ccc(OC)cc2)N(Cc2ccco2)C1=S (configuration not stated)	1	308	143*[activator]	1	105	116	-1	99	90	96	96	77	RGS4-Gao HTS=116*
CC1CCN(C(c2nnnn2CCc2ccccc2)C(C)C)CC1 (configuration not stated)	0	100	98	-1	96	100	·	·	·	·	·	·
Cc1ccc(C2=NN(CC(=O)NCc3cccs3)C(=O)CC2)cc1	0	117	106	1	102	101	·	·	·	·	·	·
CCOC(=O)c1ccc(NC(=O)CSc2nnc(Cn3c(=O)sc4ccccc43)n2C)cc1	4	101	94	1	173*[activator]	109	-2	99	101	101	99	88	RGS4-Gao HTS=109*
Cc1cccc(OCCC(=O)Nc2ccc(F)c(Cl)c2)c1	0	101	100	5	98	97	·	·	·	·	·	·
CCOC(=O)C(NC(C)=O)(Nc1ccc(F)cc1)C(F)(F)F (configuration not stated)	1	119	99	4	205*[activator]	138	2	103	108	104	106	106	RGS4-Gao HTS=138*
O=c1ccc(Oc2nc(N3CCOCC3)nc(N3CCOCC3)n2)nn1-c1ccccc1	0	102	99	0	100	100	·	·	·	·	·	·
COc1ccccc1NC(=O)Nc1cc(F)ccc1F	1	101	100	17	?	100	·	·	·	·	·	·
CC(C)CCNC1=NCCCCC1	0	101	100	0	104	104	·	·	·	·	·	·
COc1ccccc1-n1c(-c2cn(C)nc2C)n[nH]c1=S	0	13*	66	-3	96	93	0	89	93	85	88	84	RGS4-Gao HTS=93*
CCOC(=O)CN1C(c2ccc(O)cc2)Nc2ccc(Br)cc2C1c1ccccc1 (configuration not stated)	1	14*	62	4	96	85	0	101	95	96	97	129	RGS4-Gao HTS=85*
Cc1cccc(C)c1NC(=O)C1c2cccc[n+]2CC(=O)N1Cc1cccs1 (configuration not stated)	1	100	99	3	103	102	·	·	·	·	·	·
COc1ccc(C(=O)NC(=O)Nc2ncccc2C)cc1	0	2.9*	70	7	74	77	-1	102	107	104	103	100	RGS4-Gao HTS=77*
COC(=O)CC(NC(=O)Nc1ccc(C)cc1)c1cccc([N+](=O)[O-])c1 (configuration not stated)	0	20*	26*	1	4.0*	28*	0	104	101	104	100	116
O=C(CSc1ncnc2c1oc1ccccc12)Nc1nccs1	0	154	132	2	155*[activator]	146	-1	112	107	107	102	94	RGS4-Gao HTS=146*
CCCc1cc(=O)[nH]c(N/N=C/C=C\c2ccccc2)n1	2	103	102	14	97	102	·	·	·	·	·	·
Cc1c(NC(=O)COC(=O)c2ccccc2Cl)c(=O)n(-c2ccccc2)n1C	0	104	105	0	100	97	·	·	·	·	·	·
CC(=O)c1c(C(C)=O)c(C)n(NC(=O)c2ccc(Cl)cc2)c1C	0	174	108	0	163*[activator]	194*[activator]	-1	109	112	110	112	124
O=C1N(Cc2cccc(Cl)c2)C[C@@H]2C[C@@H](c3c[nH]c4ccccc34)N3CCC[C@@]123	4	98	99	2	101	99	·	·	·	·	·	·
Cc1cc(C(=O)NNc2ccc(F)cc2F)no1	·	93	93	·	?	94	·	·	·	·	·	·
COc1ccc(C(=O)/C=C/c2ccc(OC(=O)c3cc(OC)c(OC)c(OC)c3)cc2)cc1	3	697	159*[activator]	4	129	120	0	103	101	102	100	92	RGS4-Gao HTS=120*
C(=N\Nc1ccccn1)/c1ccc2c(c1)OCCO2	0	109	102	15	96	99	·	·	·	·	·	·
CCC(C)(C)NC(=O)C1CCN(S(=O)(=O)c2cccs2)CC1	1	364*[activator]	129	4	424*[activator]	465*[activator]	3	101	102	101	101	85
O=c1c2c(nc3nc(NCc4cccc(Cl)c4)[nH]n13)CCC2	1	100	99	4	100	99	·	·	·	·	·	·
COc1cccc(C(=O)Oc2ccc(N3C(=O)CCC3=O)c(C)c2)c1	1	104	102	6	?	101	·	·	·	·	·	·
Cc1ccc(N2C(=O)CC(NNc3nc4ccccc4s3)C2=O)cc1 (configuration not stated)	1	i	34*	15	33*	19*	0	103	98	99	97	83
O=[N+]([O-])c1ccc(/C=N/n2c(COc3ccccc3)n[nH]c2=S)cc1	-1	103	103	-3	104	102	·	·	·	·	·	·
Cc1c(NC(=O)CSc2nnc(COc3ccccc3)n2-c2ccccc2)c(=O)n(-c2ccccc2)n1C	0	104	101	1	171*[activator]	114	·	·	·	·	·	·	RGS4-Gao HTS=114*
CNC(=O)COc1ccc(C=O)cc1OC	0	11*	72	5	86	91	-1	101	98	100	100	97	RGS4-Gao HTS=91*
CCOc1ccc(-n2c(=O)c3sccc3n(Cc3cccc([N+](=O)[O-])c3)c2=O)cc1	2	100	99	2	96	96	·	·	·	·	·	·

Bioassay records: PubChem, NMMLSC
